# Most compounds without a hit are left out; they make up all but 4.4% or so of the library.
# SENP1 FRET inh: human SENP1 catalytic domain inhibitors, primary screen, biochemical, FRET, uHTS. Sentrin-specific protease 1 (Homo sapiens), Q9P0U3. recombinant SENP1 catalytic domain, CyPet-SUMO1-YPet FRET cleavage. inhibition, % at 10 µM. hit rate 0.21% among 360,000. AID 624204, 2012;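 active means inhibition at least 30% at 10 µM, raw YFP signal under a set limit, fluorescence ratio 0.5 to 1.5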;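 further: 0% = enzyme with DMSO and 100% = no enzyme wells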
# Target sequence (Q9P0U3 419-644 limits assumed): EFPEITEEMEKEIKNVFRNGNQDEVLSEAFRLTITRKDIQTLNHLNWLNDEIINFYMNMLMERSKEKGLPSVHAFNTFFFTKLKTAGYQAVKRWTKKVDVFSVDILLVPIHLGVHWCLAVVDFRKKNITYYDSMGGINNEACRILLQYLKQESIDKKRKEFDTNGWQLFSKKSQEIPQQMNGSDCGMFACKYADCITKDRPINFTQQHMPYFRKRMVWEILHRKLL
#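 material = recombinant human SENP1 catalytic domain, His6-tagged | quantity = 20 pM enzyme | reagent = 25 nM SUMO1 FRET substrate | compound dosing = 10 µM single point, 0.5% DMSO | timing = 50 min enzyme reaction, room temperature, light-protected | detection = FRET, CFP and YFP emission | control set = no-enzyme low, enzyme-DMSO high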
# EBI2 antag: EBI2 receptor antagonists, beta-arrestin recruitment, primary screen, cell-based, luminescence, 7a,25-OHC stimulation, uHTS; G-protein coupled receptor 183 (Homo sapiens), P32249; 7a,25-OHC stimulated; inhibition, % at 5 µM; hit rate 0.81% among 360,000; AID 651636, 2012; in the data active means inhibition above about 38%;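 further: enzyme fragment complementation signal reports receptor beta-arrestin coupling in cells; 0% = agonist plus DMSO wells and 100% = wells without agonist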
# Target sequence (P32249 whole entry, looked up, the tested form may be a part): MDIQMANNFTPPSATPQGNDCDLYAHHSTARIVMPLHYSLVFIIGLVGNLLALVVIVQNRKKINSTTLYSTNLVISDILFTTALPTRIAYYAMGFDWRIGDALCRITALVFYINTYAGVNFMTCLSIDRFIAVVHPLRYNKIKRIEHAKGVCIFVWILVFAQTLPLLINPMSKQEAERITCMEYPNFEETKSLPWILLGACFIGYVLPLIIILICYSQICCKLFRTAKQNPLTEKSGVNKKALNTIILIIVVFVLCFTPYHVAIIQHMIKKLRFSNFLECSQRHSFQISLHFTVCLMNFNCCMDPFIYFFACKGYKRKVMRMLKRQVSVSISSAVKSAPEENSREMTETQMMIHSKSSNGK
# MPTP block: mitochondrial permeability transition pore inhibitors, primary screen, biochemical, isolated mouse mitochondria, absorbance. Ca2+ swelling absorbance, 30 min. inhibition, % at 10 µM. hit rate 1.4% among 360,000. AID 602449, 2012;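 active means inhibition of 50% or more, scaled per plate between neutral and stimulator controls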;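 further: 0% = DMSO wells given calcium and 100% = 1 mM EGTA wells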
# GRIN3A LBD mod: binders of NR3A ligand-binding domain, primary screen, biophysical, differential scanning fluorimetry, uHTS. Glutamate receptor ionotropic, NMDA 3A (GRIN3A) ligand-binding domain. NR3A LBD differential scanning fluorimetry, Tm shift; 0% = protein alone, 100% = glycine-bound protein. Tm shift relative to glycine control, % at 25 µM. hit rate 2.5% among 340,000;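 active means melting temperature shift of at least 10% of the positive control shift, at one fixed dose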
# An asterisk follows results filed as active; · = not tested or not shown.
SMILES,SENP1 FRET inh,EBI2 antag,MPTP block,GRIN3A LBD mod
Nc1c(Cl)ncnc1N/N=C/c1ccnc2ccccc12,17.6,0.6,-0.5,12.6*
O=C(Nc1ccc(Cl)cn1)c1cc2c(s1)-c1ccccc1OC2,-139.8,2.4,2.9,15.2*
Cc1ccc(NC(=O)CSc2nc3nc(C)c(Br)cc3[nH]2)cc1F,-6.1,-0.8,33.7,13.9*
COCCn1cnc2c1c(=O)n(CC(=O)Nc1cc(C)on1)c(=O)n2Cc1ccccc1,-1.2,-2.3,-0.3,10.9*
O=C(N/N=C/c1c[nH]c2ccc(Br)cc12)c1ccc2c(c1)OCO2,0.6,5.1,-0.1,31.1*
COc1ccc(S(=O)(=O)n2[nH]c(=O)c(CCO)c2C)c([N+](=O)[O-])c1,0.1,-0.2,-0.6,15.6*
COc1ccc([C@H]2C(C(=O)O)=C[C@@H](C(C)(C)C)N2S(=O)(=O)c2ccc(C)cc2)cc1OC,-0.3,-1.1,-0.2,-0.5
O=C(COC(=O)c1cc2ccccc2oc1=O)Nc1ccc(F)cc1F,-1.4,-0.5,0.0,-0.5
Cc1ccc(NC(=O)c2cccs2)cc1NC(=O)c1ccco1,-0.3,4.5,0.0,3.3
CC(C)c1ccc(Nc2nnc(SCC(=O)Nc3ncc(S(=O)(=O)c4ccc([N+](=O)[O-])cc4)s3)s2)cc1,2.9,-3.9,1.2,12.7*
O=C1OCCN1C(=O)[C@H]1[C@H](c2ccc(F)cc2)C(c2cccc(Cl)c2)=NN1c1ccc(Br)cc1,-21.6,14.3,-0.9,25.2*
O=C(COc1ccccc1)N1CCN(c2ccccc2)CC1,-0.5,30.3,0.5,0.5
COc1ccccc1OCCNC(=O)c1cccc(S(=O)(=O)N2CC(C)OC(C)C2)c1 (stereo unspecified),-0.3,-5.1,1.5,4.9
CCOCCCN(C)C1CCN(C(=O)c2oc3ccccc3c2NC(=O)Cc2ccc(F)cc2)CC1,-1.3,4.4,-0.8,0.3
O=S(=O)(NC1=NCCCCC1)c1ccc2ccccc2c1,-1.3,-1.3,2.6,-2.1
Nc1ccc2cccc(O)c2c1,-8.8,-21.6,2.8,-1.0
COc1cccc(C(=O)Nc2cccc(-c3nnc(-c4ccccc4)o3)c2)c1,-1.5,5.9,12.5,7.3
C=CCn1cnc2c(nnn2Cc2ccc(F)cc2)c1=O,-0.6,-22.1,-0.1,2.0
Cc1ccc(NC(=O)CSc2nc(N)c3c4c(sc3n2)CSC(C)(C)C4)cc1,-1.9,-4.2,9.5,23.6*
COc1ccc(S(=O)(=O)N2CCOCC2)cc1NC(=O)COc1ccc2ccc(=O)oc2c1,-7.4,-8.7,0.7,-1.1
Cc1ccc(NC(=O)C(=O)Nc2ccccn2)cc1,0.7,-9.6,-1.2,3.1
Cc1cccc(C)c1NC(=O)CN(C)C(=O)Cc1cccc(C(F)(F)F)c1,-2.3,12.2,0.8,11.6*
CCCc1c(C(=O)N/N=C/C(C)=C/c2ccco2)nnn1-c1nonc1N,-10.2,9.8,-0.6,15.7*
O=C(CN1CCCC1c1ccc2c(c1)OCCO2)NC(=O)Nc1ccccc1 (stereo unspecified),0.3,5.0,0.7,1.1
C=CCn1c(Cc2ccc(OC)cc2)nnc1SCC(=O)NCCc1ccccc1,2.7,30.5,-1.1,-4.5
SMILES,SENP1 FRET inh,EBI2 antag,MPTP block,GRIN3A LBD mod
C/C(=N\Nc1nc2ccccc2s1)c1ccc(Br)s1,-1.8,22.4,10.6,22.6*
CCOC(=O)Nc1ccc(C)cc1Br,2.1,-5.1,0.4,-0.9
c1ccc(CNc2nc(-c3ccccn3)nc3ccccc23)cc1,1.6,-6.0,0.4,-2.3
CC(=O)C(=Cc1cn(-c2ccccc2)nc1-c1ccccc1)C(C)=O,0.9,36.6,-0.2,1.1
COc1cc(/C=C2\SC(=Nc3ccc(O)cc3)NC2=O)cc(OC)c1OC,·,·,·,-5.1
O=C(Nc1nc(-c2ccccc2)cs1)c1cccc([N+](=O)[O-])c1,2.8,9.1,49.6,24.4*
O=C(COc1ccccc1)OCc1csc(Nc2ccccc2)n1,0.2,3.9,2.2,-7.0
O=C(NCc1ccc(N2CCCC2=O)cc1)c1ccc(F)cc1,2.6,-3.4,0.3,2.1
COc1ccc(Cl)cc1C(=O)NNC(=O)C1CCCO1 (stereo unspecified),3.2,-1.5,-0.8,1.7
COc1ccccc1/C=C/C(=O)OCC(=O)c1cc(C)n(C)c1C,0.6,-1.1,-1.6,-0.3
O=C(CCCC(=O)Nc1ccc(Br)cc1)N/N=C/c1ccccc1,0.6,-7.2,-1.0,10.0*
Cc1ccc(-c2c(C#N)c(N)nc3c2CCCC3)s1,-113.8,-7.2,2.5,-1.0
C=CCn1c(O)c(N=Nc2ccccc2O)c2ccccc21,34.3,6.3,3.3,14.8*
O=C(N/N=C/c1c[nH]c2ccc(Br)cc12)c1ccncc1,1.4,10.3,-0.3,25.9*
O=C(CSc1ccc(-c2nc3ccccc3[nH]2)cn1)Nc1ccc(S(=O)(=O)NC2CC2)cc1,-2.6,3.7,0.9,20.7*
COc1ccc(NC(=O)c2cccc(F)c2)cc1Cl,-0.8,5.5,-1.7,10.5*
COC(=O)C1=C(C(=O)OC)[C@@H]2Nc3ccccc3[C@@]23C[C@@H](C(=O)OC)N(C(=O)NC2CCCCC2)C3=N1,·,·,·,3.8
Cc1cnc(C(=O)OCC(=O)Nc2ccccc2[N+](=O)[O-])cn1,2.9,5.6,-1.8,11.2*
C/C(N)=C(/C#N)C(=O)CSc1nn(-c2ccc(Cl)cc2)c(=S)s1,-2.3,1.9,-1.4,13.4*
Cc1ccsc1/C=N/NC(=O)Cc1cccn1C,0.1,28.2,-0.8,-1.0
O=C(c1ccccc1)c1ccc(OCCCCN2CCCCC2)cc1,4.2,-14.7,-0.1,-17.0
C[C@H]1CN([C@@H](C)CO)C(=O)Cc2cc(NS(C)(=O)=O)ccc2O[C@@H]1CN(C)Cc1ccc(Cl)c(Cl)c1,-1.0,16.2,0.6,-3.3
O=C(O)C1CC=CCC1C(=O)Nc1cccc(Cl)c1 (stereo unspecified),-0.3,7.0,-0.2,11.4*
CC(=O)Nc1ccc(NC(=O)/C=C/c2ccc(Cl)cc2)cc1,-0.5,2.1,1.2,12.8*
CC(=O)c1cccc(-c2ccnc3c2CC(C(=O)Nc2cccc(OC(F)(F)F)c2)O3)c1 (stereo unspecified),-3.0,0.3,1.3,·
CN(Cc1cc(Cl)cc(Cl)c1)[C@H]1C[C@H]2c3[nH]c4ccccc4c3CCN2C(=O)[C@H]1CO,-13.3,2.1,-1.1,·
COc1ccc(C(=O)/C=C/C(=O)N(Cc2ccc(F)cc2)C(C(=O)NC2CCCCC2)c2ccncc2)c(O)c1 (stereo unspecified),-0.1,26.9,1.2,4.1
